# Test results published in ChEMBL document CHEMBL1141526, “3-Amino-1,5-benzodiazepinones: potent, state-dependent sodium channel blockers with anti-epileptic activity” (Bioorg Med Chem Lett, 2008).
# Activity calls are given as the source filed them. The calls are words filed in the database; no cut-off is given here.
# Experiments:
# [1] = Half life in Sprague-Dawley rat at 1.0 mg/kg, iv; type: ADME, organism-based; set-up: dose 1 mg/kg, route intravenous; settings: in vivo
# Outline: (§1)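 Fasted male Sprague–Dawley rats (n = 3 per route) received 1.0 mg/kg iv through a femoral vein cannula or 3.0 mg/kg po by gavage. Compound was formulated at 1.5 mg/mL in PEG300/water or DMSO/PEG300/water. Serial blood sampled at 5 min (iv only), 15 and 30 min, and 1, 2, 4, 6, 8 h. Plasma was acetonitrile-precipitated and measured by LC–MS/MS.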
# [2] = biological target: T1, Sodium channel protein type 9 subunit alpha (Homo sapiens, UniProt Q15858); experiment: Inhibition of human Nav1.7 sodium channel expressed in HEK293 cells by FRET assay; type: cell-based
# Outline: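 HEK-293 cells stably expressing hNav1.7 were used in a functional membrane-potential assay. Channel block was read as FRET between two membrane-associated dyes; the value is reported as IC50.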
# Target sequence in this assay (Q15858 whole entry): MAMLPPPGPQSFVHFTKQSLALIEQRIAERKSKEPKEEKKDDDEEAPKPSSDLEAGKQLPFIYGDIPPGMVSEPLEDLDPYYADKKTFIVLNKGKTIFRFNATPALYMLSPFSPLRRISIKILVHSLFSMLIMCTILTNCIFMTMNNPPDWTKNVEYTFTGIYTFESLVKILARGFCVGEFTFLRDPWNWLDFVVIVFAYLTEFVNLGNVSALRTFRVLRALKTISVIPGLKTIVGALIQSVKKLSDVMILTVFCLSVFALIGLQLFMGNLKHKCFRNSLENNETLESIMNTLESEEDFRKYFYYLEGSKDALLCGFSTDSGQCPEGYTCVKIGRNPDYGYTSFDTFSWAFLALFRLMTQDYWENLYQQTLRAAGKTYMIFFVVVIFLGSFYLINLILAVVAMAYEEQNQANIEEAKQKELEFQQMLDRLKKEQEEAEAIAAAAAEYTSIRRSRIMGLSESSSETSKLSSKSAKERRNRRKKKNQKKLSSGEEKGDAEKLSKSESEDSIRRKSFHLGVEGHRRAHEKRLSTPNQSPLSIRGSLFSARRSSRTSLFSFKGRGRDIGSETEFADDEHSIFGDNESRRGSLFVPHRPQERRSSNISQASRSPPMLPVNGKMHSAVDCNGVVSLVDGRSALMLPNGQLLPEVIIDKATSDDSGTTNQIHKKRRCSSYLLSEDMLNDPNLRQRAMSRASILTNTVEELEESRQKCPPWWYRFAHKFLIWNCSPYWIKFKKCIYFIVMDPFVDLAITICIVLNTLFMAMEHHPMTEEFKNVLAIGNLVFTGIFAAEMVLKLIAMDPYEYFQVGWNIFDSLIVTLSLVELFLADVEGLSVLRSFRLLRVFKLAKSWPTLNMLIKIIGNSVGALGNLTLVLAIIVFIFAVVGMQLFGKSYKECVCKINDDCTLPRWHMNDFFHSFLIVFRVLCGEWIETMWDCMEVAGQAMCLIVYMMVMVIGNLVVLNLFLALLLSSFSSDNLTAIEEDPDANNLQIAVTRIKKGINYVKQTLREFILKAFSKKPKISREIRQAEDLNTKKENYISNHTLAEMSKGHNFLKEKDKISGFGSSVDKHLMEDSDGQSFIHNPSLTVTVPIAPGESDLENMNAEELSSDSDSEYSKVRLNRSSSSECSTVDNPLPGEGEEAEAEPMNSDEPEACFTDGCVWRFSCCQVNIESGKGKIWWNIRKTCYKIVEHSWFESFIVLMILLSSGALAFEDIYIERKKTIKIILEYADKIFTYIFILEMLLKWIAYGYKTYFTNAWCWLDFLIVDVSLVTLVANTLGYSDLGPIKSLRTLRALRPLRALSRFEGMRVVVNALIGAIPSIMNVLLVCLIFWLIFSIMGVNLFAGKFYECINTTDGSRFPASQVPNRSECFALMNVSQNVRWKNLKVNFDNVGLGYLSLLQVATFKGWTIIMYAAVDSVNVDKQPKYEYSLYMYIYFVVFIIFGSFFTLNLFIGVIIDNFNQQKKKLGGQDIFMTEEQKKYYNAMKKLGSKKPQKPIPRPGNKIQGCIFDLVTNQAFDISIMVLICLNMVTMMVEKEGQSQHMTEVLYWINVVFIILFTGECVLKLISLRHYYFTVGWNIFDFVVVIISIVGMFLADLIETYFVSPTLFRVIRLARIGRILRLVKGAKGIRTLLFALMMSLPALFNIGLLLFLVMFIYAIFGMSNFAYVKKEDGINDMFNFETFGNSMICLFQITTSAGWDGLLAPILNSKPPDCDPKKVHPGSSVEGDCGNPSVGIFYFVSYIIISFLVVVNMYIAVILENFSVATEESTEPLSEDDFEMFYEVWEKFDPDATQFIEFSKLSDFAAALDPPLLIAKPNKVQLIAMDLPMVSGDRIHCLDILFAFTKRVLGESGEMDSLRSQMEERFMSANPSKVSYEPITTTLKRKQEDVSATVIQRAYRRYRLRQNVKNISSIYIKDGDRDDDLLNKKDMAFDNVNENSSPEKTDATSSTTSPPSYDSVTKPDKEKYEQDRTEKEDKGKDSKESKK
# [3] = Oral bioavailability in Sprague-Dawley rat at 3.0 mg/kg; type: ADME, organism-based; settings: in vivo; outline: as §1
# [4] = Clearance in Sprague-Dawley rat at 1.0 mg/kg, iv; type: ADME, organism-based; set-up: dose 1 mg/kg, route intravenous; settings: in vivo; outline: as §1
# [5] = Cmax in Sprague-Dawley rat at 3.0 mg/kg, po; settings: in vivo
# [6] = system: hERG (Potassium voltage-gated channel subfamily H member 2, Homo sapiens); experiment: Displacement of [35S]MK-0499 from human hERG potassium channel at 10 uM
# [7] = system: hERG (Potassium voltage-gated channel subfamily H member 2, Homo sapiens); experiment: Displacement of [35S]MK-0499 from human hERG potassium channel at 1 uM
# [8] = system: Mus musculus; experiment: Anticonvulsant activity in C57BL6J mouse assessed as prevention of shock-induced tonic-clonic seizures at 3 mg/kg, po after 30 mins; type: functional; settings: for ED50: 0.5 h
# Outline: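 Male C57BL6J mice, 14 weeks old. Dosed 3 mg/kg by gavage in 5% EtOH + 10% Tween 80 + 85% water, sonicated, 2 mL/kg. Maximal electroshock via auricular electrodes 30 min post-dose: 100 Hz, 0.7 ms pulse width, 0.5 s duration, 18 mA. Read-out was protection from tonic–clonic seizures; n = 10.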
# [9] = biological target: T1, Sodium channel protein type 9 subunit alpha; settings: HEK293, 1 uM
# Target sequence in this assay (Q15858 whole entry, looked up): as the sequence (Q15858 whole entry) above
# [10] = biological target: T1, Sodium channel protein type 9 subunit alpha; settings: HEK293
# Target sequence in this assay (Q15858 whole entry, looked up): as the sequence (Q15858 whole entry) above
# [11] = biological target: T1, Sodium channel protein type 9 subunit alpha; experiment: Inhibition of human Nav1.7 sodium channel expressed in HEK293 cells at a membrane potential of -70 mV by whole cell voltage clamp technique; type: cell-based
# Outline: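 Whole-cell voltage clamp on HEK-293 cells stably expressing hNav1.7. Peak current evoked by 20 ms depolarizations from −70 mV. Bath: 40 mM NaCl, 120 mM NMDG–Cl, 1 mM KCl, 2.7 mM CaCl2, 0.5 mM MgCl2, 10 mM NMDG–Hepes, pH 7.4. Pipette: Cs–methanesulfonate/CsCl/CsF/BAPTA-based, pH 7.4. Junction potentials (<4 mV) were not corrected.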
# Target sequence in this assay (Q15858 whole entry): as above
SMILES,IC50 [2],inhibition [6],inhibition [7],further results
CC(C)N1C(=O)[C@H](NC(=O)[C@@H](Cc2ccccc2C(F)(F)F)NC(=O)OC(C)(C)C)CN(CC2CC2)c2ccccc21,149 nM,–,–,half-life [1]: 2.5 h; bioavailability [3]: 9%; clearance [4]: 23 mL/min/kg; Cmax [5]: 150 nM
CC(C)(C)OC(=O)N[C@H](Cc1cccc(F)c1)C(=O)N[C@@H]1CN(CC2CC2)c2ccccc2N(CC(F)(F)F)C1=O,142 nM,17%,–,–
NC(=O)N1c2ccccc2C=Cc2ccccc21 [CARBAMAZEPINE],–,–,–,ED50 [8]: 3.4 mg/kg
CN1C(=O)[C@H](NC(=O)[C@@H](Cc2ccccc2F)NC(=O)OC(C)(C)C)CNc2ccccc21,409 nM,25%,0%,–
Nc1nnc(-c2cccc(Cl)c2Cl)c(N)n1 [LAMOTRIGINE],–,–,–,ED50 [8]: 2.2 mg/kg
CC(C)(C)OC(=O)N[C@H](Cc1ccc(F)cc1)C(=O)N[C@@H]1CN(CC2CC2)c2ccccc2N(CC(F)(F)F)C1=O,219 nM,–,–,–
CN1C[C@@H](NC(=O)[C@@H](Cc2ccccc2F)NC(=O)OC(C)(C)C)C(=O)N(C)c2ccccc21,142 nM,7%,0%,–
CC(C)(C)OC(=O)N[C@H](Cc1ccccc1C(F)(F)F)C(=O)N[C@@H]1CN(CC2CC2)c2ccccc2N(CC(F)(F)F)C1=O,131 nM,11%,–,half-life [1]: 2.4 h; bioavailability [3]: 10%; clearance [4]: 51 mL/min/kg; Cmax [5]: 60 nM
CC(C)N1C(=O)[C@H](NC(=O)[C@@H](Cc2ccccc2F)NC(=O)OC(C)(C)C)CN(CC2CC2)c2ccccc21 (stereo in doubt; 22) [listing 1 of 2 here],102 nM,–,–,–
CC(C)N1C(=O)[C@H](NC(=O)[C@@H](Cc2ccc(F)cc2)NC(=O)OC(C)(C)C)CN(CC2CC2)c2ccccc21,196 nM,–,–,–
CC(C)N1C(=O)[C@H](NC(=O)[C@@H](Cc2ccccc2F)NC(=O)OC(C)(C)C)CN(CC2CC2)c2ccccc21 (stereo in doubt; 22) [listing 2 of 2 here],–,32%,–,–
CC(C)N1C(=O)[C@H](NC(=O)[C@@H](Cc2ccccc2F)NC(=O)OC(C)(C)C)CN(CC2CC2)c2ccccc21 (stereo in doubt; 14) [listing 1 of 2 here],–,33%,7%,–
CC(C)(C)OC(=O)N[C@H](Cc1ccccc1F)C(=O)N[C@@H]1CN(CC2CC2)c2ccccc2N(CC(F)(F)F)C1=O,101 nM,20%,7%,–
CC(C)N1C(=O)[C@H](NC(=O)[C@@H](Cc2ccccc2F)NC(=O)OC(C)(C)C)CN(CC2CC2)c2ccccc21 (stereo in doubt; 14) [listing 2 of 2 here],–,–,–,IC50 ([2]; hek293): 102 nM
CN1C(=O)[C@H](NC(=O)[C@@H](Cc2ccccc2F)NC(=O)OC(C)(C)C)CN(CC2CCCCC2)c2ccccc21,188 nM,43%,17%,–
CC(C)(C)OC(=O)N[C@H](Cc1cc(C(F)(F)F)ccc1C(F)(F)F)C(=O)N[C@@H]1CN(CC2CC2)c2ccccc2N(CC(F)(F)F)C1=O,120 nM,6%,–,–

# Now from value to molecule, other results behind:
IC50 [2],SMILES,inhibition [6],inhibition [7],further results
81 nM,CN1C(=O)[C@H](NC(=O)[C@@H](Cc2ccccc2F)NC(=O)OC(C)(C)C)CN(CC2CCC2)c2ccccc21,65%,20%,–
75 nM,CC(C)N1C(=O)[C@H](NC(=O)[C@@H](Cc2ccccc2OC(F)(F)F)NC(=O)OC(C)(C)C)CN(CC2CC2)c2ccccc21,35%,–,half-life [1]: 2.4 h; bioavailability [3]: 4%; clearance [4]: 30 mL/min/kg; Cmax [5]: 40 nM
25 nM,CN1C(=O)[C@H](NC(=O)[C@@H](Cc2ccccc2F)NC(=O)OC(C)(C)C)CN(Cc2ccccc2)c2ccccc21,84%,14%,–
30 nM,CC(C)(C)OC(=O)N[C@H](Cc1ccccc1)C(=O)N[C@@H]1CN(CC2CC2)c2ccccc2N(CC(F)(F)F)C1=O,–,–,half-life [1]: 3.1 h; inhibition [9]: < 10%; Kr [10]: > 5 µM; Activity [8]: Active; bioavailability [3]: 5%; clearance [4]: 48 mL/min/kg; Cmax [5]: 30 nM; IC50 [11]: 1.54 nM; Ki [11]: 0.63 nM
97 nM,CC(C)N1C(=O)[C@H](NC(=O)[C@@H](Cc2c(F)cccc2F)NC(=O)OC(C)(C)C)CN(CC2CC2)c2ccccc21,25%,–,–
47 nM,CN1C(=O)[C@H](NC(=O)[C@@H](Cc2ccccc2F)NC(=O)OC(C)(C)C)CN(CC(F)(F)F)c2ccccc21,62%,36%,–
49 nM,CN1C(=O)[C@H](NC(=O)[C@@H](Cc2ccccc2F)NC(=O)OC(C)(C)C)CN(CC2CC2)c2ccccc21,–,–,–
96 nM,CC(C)N1C(=O)[C@H](NC(=O)[C@@H](Cc2cccc(F)c2)NC(=O)OC(C)(C)C)CN(CC2CC2)c2ccccc21,17%,–,–
73 nM,CC(C)(C)OC(=O)N[C@H](Cc1ccccc1OC(F)(F)F)C(=O)N[C@@H]1CN(CC2CC2)c2ccccc2N(CC(F)(F)F)C1=O,–,–,–
52 nM,CC(C)N1C(=O)[C@H](NC(=O)[C@@H](Cc2ccccc2)NC(=O)OC(C)(C)C)CN(CC2CC2)c2ccccc21,42%,–,–
